STAT1 activator: STAT1 signaling activation. NIH 3T3 STAT1-luciferase reporter, IFN-gamma, luminescence; 100% = IFN-gamma alone, no compound. activation (% of control), % at 5.5 µM. hit rate 2.6% among 200,000;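 active means activation above the screen-wide mean activation plus 3 SD, cut at about 130% in these data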;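 further: raw ratio to IFN-gamma control signal so 100% means no change and 0% no light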
NF-kB expr up: NF-kB expression increase, human neuronal cells. hit rate 1.6% among 190,000. NF-kB reporter expression; active compounds read high. fold change at 12.5 µM. AID 1239; in the data active means fold change above about 3.3
STAT3 inh: reduces IL-6 driven STAT3 reporter signal; U3A cells, IL-6 STAT3-luciferase reporter, luminescence; host cell line lacks STAT1; hit rate 0.89% among 190,000; inhibition, % at 5.5 µM; AID 862;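 active means inhibition above the mean inhibition across all screened compounds plus 3 SD, cut at about 44% in these data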;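 further: 0% = DMSO only wells and 100% = 100 µM nifuroxazide control wells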
APP 5'UTR act: APP 5'UTR luciferase reporter activation; AID 1276; activation, % at 2 µM; SH-SY5Y APP 5'UTR luciferase reporter, luminescence; zero percent = DMSO vehicle wells; hit rate 1% among 190,000;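 active means activation above a set limit, based on mean plus 3 SD of controls, cut at about 140% in these data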
STAT3 act: activators of IL-6 induced STAT3 signaling. U3A cells, IL-6 STAT3-luciferase reporter, luminescence; 100% = signal with IL-6 EC80 alone. activation (% of control), % at 5.6 µM. hit rate 0.91% among 190,000. AID 871;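 active means activation above the screen-wide mean of compound activation plus 3 SD, cut at about 130% in these data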;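 further: 0% = background luminescence of wells with medium and substrate only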
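Test system: human U3A cells carrying STAT3-luciferase construct; control set: IL-6-only wells as 100% reference; timing: compound pre-incubation 1 h before IL-6, then 6 h stimulation at 37 °C; also added: IL-6 stimulus at 33 ng/mL final; evaluation: % activation versus median of IL-6-stimulated wells; detection: reporter luminescence signal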
STAT1 blocker: inhibitors of IFN-gamma induced STAT1 signaling; NIH 3T3 STAT1-luciferase reporter, luminescence; hit rate 0.35% among 200,000; AID 920; inhibition, % at 5.5 µM;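 active means inhibition above a set limit, the mean inhibition across all tested compounds plus 3 SD, cut at about 34% in these data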;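 further: 0% = IFN-gamma with DMSO and 100% = IFN-gamma with 300 µM nifuroxazide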
STAT1 act conf: STAT1 activation, confirmation assay | shares compounds with STAT1 activator | NIH 3T3 STAT1-luciferase reporter, IFN-gamma potentiation, luminescence; 100% = IFN-gamma EC80 alone, no compound | activation (% of control), % at 5.7 µM | hit rate 97% among 1,200 | AID 1262;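 active means activation above a set limit carried over from the earlier primary STAT1 screen, cut at about 140% in these data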;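 further: simple ratio to median IFN-gamma plus DMSO wells so 0% means no light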
NFkB act: NF-kappaB activation in STAT1 activator counter-screen | AID 1306 | hit rate 43% among 1,200 | HEK293T NF-kB luciferase reporter, TNF-alpha stimulated, luminescence; 100% = TNF-alpha with vehicle only | activation (% of control), % at 5.7 µM | shares compounds with STAT1 activator;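 active means activation above the mean of solvent-only control wells plus 3 SD, set per campaign, cut at about 130% in these data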;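 further: TNF-alpha given at a submaximal dose yielding about 80% of full reporter signal; values are well signal over median control so 100% means no change and 0% no light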
STAT3 act 2: human STAT3 activation in STAT1 activator counter-screen. shares compounds with STAT1 activator. U3A cells STAT3-luciferase reporter, IL-6, luminescence; cells lack STAT1; 100 = IL-6 alone, no compound effect. activation (% of control), % at 5.7 µM. hit rate 46% among 1,200. AID 1316;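 active means activation above the solvent-only control well mean plus 3 SD, set per plate batch, cut at about 110% in these data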;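 further: 0% = no luminescence and 100% = median IL-6 plus DMSO wells; higher means more STAT3 reporter activation so hits are non-selective activators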
Numbers without * were called inactive; nt = not tested or not shown. This is a sample that favours compounds with a hit; in the whole collection about 4.9% have one here.

SMILES	STAT1 activator	NF-kB expr up	STAT3 inh	APP 5'UTR act	STAT3 act	STAT1 blocker	STAT1 act conf	NFkB act	STAT3 act 2
Cn1c(SCC(=O)NCc2cccs2)nnc1-c1ccc(O)cc1	93	1	-4	16	105	6	nt	nt	nt
COc1cccc(-c2cc(C(=O)N3CCCCC3C)no2)c1 (stereo unspecified)	154*	3.6*	-22	133	122	-59	181*	134*	123*
COc1ccc(C(=O)N/N=C(\c2ccccc2)c2ccccn2)cc1	100	3.2	7	-78	94	-1	nt	nt	nt
CC(C)C(=O)Nc1nc(-c2ccc([N+](=O)[O-])cc2)cs1	120	1.6	26	21	82	-24	nt	nt	nt
CN(C)CCNc1c2c(nc3nnnn13)CCCC2	108	1	7	-5	99	-11	nt	nt	nt
Cc1ccc2nc(NC(=O)COC(=O)c3ccncc3)sc2c1	123	1.9	3	25	101	-25	nt	nt	nt
CCOC(=O)c1cnc2c(-c3ccccc3)cnn2c1N	186*	7.4*	39	124	69	-95	246*	119	99
O=C(Nc1ccc(N2CCCC2)cc1)c1ccc(Br)o1	166*	2.9	19	57	87	-72	217*	134*	103
CN(C)c1ccc(/C=C/c2nnnn2-c2ccccc2)cc1	172*	3.9*	-18	132	113	-81	187*	134*	118*
O=C(Nc1ccc(NC(=O)c2cccs2)cn1)c1ccccc1	153*	3.8*	20	136*	85	-59	201*	133	115*
COc1cccc(/C=N/N=C(\N)c2nonc2N)c1O	124	1.9	21	30	85	-28	nt	nt	nt
CC(=O)Nc1sc2c(c1-c1nc3ccccc3s1)CCN(C(C)C)C2	285*	2.7	nt	-70	nt	-206	202*	191*	202*
O=C(O)/C=C\C(=O)Nc1ccccc1C#Cc1ccc(Br)cc1	159*	8*	-2	158*	111	-65	131*	130	95
N/C(=N\OC(=O)c1ccccc1Cl)c1ccc(Cl)cc1	155*	3.7*	-18	58	126	-57	193*	123	159*
Cc1cc(/C=C2/C(=O)N(C)C(=S)N2C)ccc1N1CCCC1	175*	3.2	-24	118	132	-81	168*	135*	146*
c1ccc(CSc2nnc(-c3cccs3)o2)cc1	158*	4.6*	10	106	93	-64	179*	132	116*
COc1ccc(CN(C(=O)c2cccs2)C(C(=O)NC2CCCCC2)c2ccc3ncccc3c2)cc1 (stereo unspecified)	79	0.51	-8	22	112	22	nt	nt	nt
O=C(Nc1nccs1)c1ccc(-c2ccccc2Cl)o1	152*	2.7	-8	156*	116	-58	178*	136*	107
COc1ccc(N=C2C(=Nc3ccc(OC)cc3)N(c3ccc(OC)cc3)C(=S)N2C(=O)c2ccc(OC)cc2)cc1	107	1.1	4	0	99	-8	nt	nt	nt
S=C(NCCc1ccccc1)NCc1cccs1	98	1.4	0	31	100	2	nt	nt	nt
Cc1nc2nc(-c3cccs3)cn2nc1C	152*	1.9	20	69	85	-57	165*	134*	104
Cc1ccc(NCc2n[nH]c(=S)n2Cc2ccccc2)cc1Cl	99	1.1	4	1	99	-1	nt	nt	nt
CCOC(=O)c1ccc2nc(NC(C)=O)sc2c1	161*	2.8	9	80	97	-70	168*	124	109
O=C(Nc1ccc(O)cc1)c1c(O)c2c([nH]c1=O)CCCC2	155*	1	24	162*	83	-65	205*	139*	93
COc1cccc(-c2noc(-c3cccnc3)n2)c1	159*	5.5*	6	107	97	-64	188*	125	121*
SMILES	STAT1 activator	NF-kB expr up	STAT3 inh	APP 5'UTR act	STAT3 act	STAT1 blocker	STAT1 act conf	NFkB act	STAT3 act 2
CCOCCCNC(=O)C(NC(=O)Cc1cccs1)c1ccc(Cl)cc1 (stereo unspecified)	106	0.99	12	13	96	-8	nt	nt	nt
COc1ccccc1OCc1cc(-c2ccccc2)no1	161*	4.3*	4	80	106	-69	184*	138*	106
O=C(CSc1nnc(-c2cccnc2)n1Cc1ccccc1)NCc1ccccc1	99	1.2	-3	-16	105	1	nt	nt	nt
Cc1ccc(OCc2nc(-c3ccccc3)no2)c(C)c1	163*	5.2*	10	120	92	-70	185*	129	110
CC(=O)Nc1ccc(C(=O)/C=C/c2ccco2)cc1	101	1.3	-8	38	105	-1	nt	nt	nt
COc1ccc(N/C=C\C(=O)c2ccc3c(c2)OCO3)cc1OC	156*	3.1	-5	6	105	-63	171*	132	104
O=C(NCc1ccccc1)c1c[nH]c2cc3c(cc2c1=O)OCCO3	178*	3.5*	-14	89	115	-84	190*	140*	126*
O=C(/C=C/c1c[nH]c2ccccc12)c1cccc2ccccc12	99	1.2	-19	37	120	1	nt	nt	nt
Cc1ccc(NC(=O)Nc2ccc(Cl)cn2)cc1	172*	2.2	18	99	94	-80	171*	130	99
CNC(=S)Nc1cccc(C(=O)O)c1	95	1.1	-12	-15	118	4	nt	nt	nt
Cc1cccc(C)c1OCC(=O)Nc1cccc(-c2nnc(-c3ccccc3)o2)c1	106	0.6	15	4	90	-7	nt	nt	nt
O=C(Oc1c(CN2CCOCC2)cc(Cl)c2cccnc12)c1cccs1	104	1.1	3	-27	101	-8	nt	nt	nt
O=C(Oc1ccc(-c2cnc3ccccc3n2)cc1)c1ccco1	155*	2.7	40	80	66	-60	190*	103	102
Clc1cccc(-c2nnc(-c3ccccc3)o2)c1	156*	8.8*	36	136*	72	-61	209*	117	107
O=C(Nc1nc(-c2ccc(Oc3ccccc3)cc2)cs1)C1=COCCO1	94	1	6	5	94	7	nt	nt	nt

Screening data (PubChem BioAssay)
